Measurements taken from ChEMBL document CHEMBL4513216, “Probing the Open Global Health Chemical Diversity Library for Multistage-Active Starting Points for Next-Generation Antimalarials” (ACS Infect Dis, 2020).

Experiment: Toxicity liver stage against HepG2, at 10uM
Format: cell-based
Set-up: test concentration 10 uM, cell line HepG2-A16-CD81EGFP
Details: human, HepG2-A16-CD81EGFP cells; read-out: INHIBITION
In short: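 Uninfected HepG2-A16-CD81EGFP cells, 3 × 10^3 per well, 1536-well, plated on prespotted compound at 10 μM final, parasite-free screening media added to match infected plates; puromycin 10 μM positive, DMSO 0.5% negative; run in parallel with 48 h PbLuc assay at 37 °C, 5% CO2; viability by CellTiter-Glo luminescence, normalized to controls.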

Row | SMILES | cytotoxicity at 10 µM
1 | Cc1ccc(CNC2(Cc3cc(-c4ccccn4)on3)COC2)o1 | 8.91%
2 | O=c1[nH]c2c(-c3ccccn3)nsc2c(=O)n1CC1CC1 | 36.2%
3 | CS(=O)(=O)N1CCO[C@@H]2CN(C(=O)COC3CCCC3)C[C@@H]2C1 | 7.04%
4 | Cc1cnc(N2CCC3(CC2)CC(NC(=O)C(C)C)CO3)nc1 (centres undefined) | 8.19%
5 | COc1ccc(OC)c(NC(=O)CSc2ccc3nncn3n2)c1 | -14.2%
6 | COc1ccc(N2CCNC(C(N)=O)C2)cc1 (centres undefined) | -4.8%
7 | COCC(=O)N1CCC(c2cc(-c3ccc(N)nc3)cc(C)n2)CC1 | 2.06%
8 | CC(=O)N1CCCC1c1nc(C)no1 (centres undefined) | -14.8%
9 | COCC(=O)N1CCCC1c1nccnc1Nc1ncccn1 (centres undefined) | -2.69%
10 | CCn1cc(NC(=O)NCCN2CCCCCC2=O)cn1 | 0.107%
11 | Cn1cnnc1C1CCCN(c2nc3ccccc3o2)C1 (centres undefined) | -17.4%
12 | CC(C)c1ccc(S(=O)(=O)NC2CCN(CC(F)(F)F)C2)cc1 (centres undefined) | 9.19%
13 | CCN(Cc1ccoc1)C(=O)Nc1ccccc1CN(C)C(C)=O | 4.55%
14 | CCOc1ncccc1C(=O)NC1CC(=O)N(CC(F)(F)F)C1 (centres undefined) | 4.43%
15 | Cc1n[nH]c(C)c1CNC(=O)NC1CCCN(c2ccccc2F)C1 (centres undefined) | -2.57%
16 | O=C(c1ccon1)N1CCN(c2ccncc2Cl)CC1 | 2.22%
17 | CCC(C)(NCC(N)=O)c1nccs1 (centres undefined) | 7.3%
18 | CC(NC(=O)CCCc1nc(C(C)(C)C)no1)c1nnc2n1CCC2 (centres undefined) | -0.527%
19 | Cc1cnn(CCNCC(O)c2ccc(F)c(F)c2)c1 (centres undefined) | -0.796%
20 | CCc1nnc2n1CCN(C(=O)c1ccccc1OCC1CC1)C2 | 2.3%
21 | c1ccc(CCN2CCOC3(CCc4ccccc43)C2)nc1 (centres undefined) | -4%

Row | SMILES | cytotoxicity at 10 µM
22 | COC(=O)c1ccc(/C=C/c2ncc(C(=O)O)s2)cc1 | -7.11%
23 | CN(c1ncnc2sccc12)C1CCCN(c2cccnn2)C1 (centres undefined) | 0.0357%
24 | COCCN(CCN(C)C)C(=O)NC1CC1 | -1.78%
25 | COc1ccc2c(c1)C(NCCc1c(C)noc1C)CCCO2 (centres undefined) | -2.79%
26 | CC(=O)NC(CC(=O)Nc1nc(C)c(C)s1)c1ccccc1 (centres undefined) | 3.78%
27 | Cc1cc(C)cc(OCC(=O)N2CCCN(CC(N)=O)CC2)c1 | 0.821%
28 | Cc1ccccc1C(C)(C)CNC(=O)CN(C)c1cnccn1 | -2.21%
29 | CCCC(=O)NC1CCCN(Cc2cccs2)C1 (centres undefined) | -3.25%
30 | CCc1nsc(NC2CCCn3nc(COC)nc32)n1 (centres undefined) | 14.1%
31 | OCC1CCCN1c1cc(NCCNc2ccccn2)ncn1 (centres undefined) | -20.1%
32 | Cn1ccnc1CNC(=O)N1CCCC(Cc2nccn2C)C1 (centres undefined) | 2.63%
33 | COCc1noc(CCNC(=O)c2cc(C)c(C)[nH]c2=O)n1 | -4.71%
34 | Cc1cccc(C(C(=O)N2CC(Oc3ccccc3F)C2)N(C)C)c1 (centres undefined) | -0.572%
35 | CN(CCCC1CCCO1)C(=O)c1cccc(C#N)c1 (centres undefined) | -7.52%
36 | CN1CCN(C2CCCC2)C(CCO)C1 (centres undefined) | 0.456%
37 | CCc1nc(N2CCCC(CCOC)(C(=O)O)C2)ncc1C (centres undefined) | 4.11%
38 | CN(C)CC1(O)CCCN(c2ccnc3c(C(F)(F)F)cccc23)C1 (centres undefined) | -4.55%
39 | C[C@@H]1CN(C(=O)CSc2nncn2C)C[C@@]1(O)C1CC1 | -15.7%
40 | Cc1ccc(CCNc2nccc(-c3cc(C(=O)O)ccn3)n2)o1 | -2.86%
41 | CCC(CO)N(Cc1cccnc1)C(=O)c1ccncc1F (centres undefined) | 2.59%
42 | CC(C)(C)CNCC1(O)CCCN(Cc2ccccc2F)C1=O (centres undefined) | 9.04%

Row | SMILES | cytotoxicity at 10 µM
43 | CN1Cc2nnc(C3CCOCC3)n2C(Cc2c[nH]cn2)C1 (centres undefined) | -12.1%
44 | COc1ccccc1OC1CN(C(=O)c2ccc(C(C)=O)s2)C1 | 2.01%
45 | COc1ncc(CN2CCC3(CCCN(CC4CCCCC4)C3)C2)cn1 (centres undefined) | -6.8%
46 | CC1(C)OC(=O)N(CCOc2ccc(F)cc2)C1=O | -8.68%
47 | CCN(CC1CCCN(CCc2cccc(OC)c2)C1)C(=O)CO (centres undefined) | 9.34%
48 | CN(C)S(=O)(=O)N1CC[C@]2(O)CCN(c3ncccn3)C[C@@H]2C1 | 5.74%
49 | COCc1cc(NCC(F)(F)F)n2nccc2n1 | 17%
50 | COc1ccc(F)c(F)c1CN1CCC2(CC1)[C@H](O)C[C@@H]2OCCN | -14.5%
51 | CCn1ccnc1-c1nc2cc(S(=O)(=O)N3CCCC3)ccc2n1C | -22.3%
52 | CCn1cc(CN(C)C(=O)c2cccc(CCC(C)(C)O)c2)cn1 | -0.0444%
53 | O=C(CCc1c[nH]cn1)N1CC[C@@H](c2ccc3ccccc3c2)[C@H](O)C1 | -4.04%
54 | O=C(c1ccccn1)N1CCCC(c2nccn2Cc2ccncc2)C1 (centres undefined) | -14.1%
55 | CC(C(=O)N1CCCC1)N1CCC(c2nccn2CC2CCC2)CC1 (centres undefined) | -1.96%
56 | Cn1nccc1CNC(=O)CCn1nc(C(F)(F)F)c(Cl)c1C1CC1 | -3.33%
57 | O=C(NCCn1ccnc1)c1ccn(-c2ccccc2F)n1 | 0.533%
58 | Cc1cc(C)c(CNC(=O)N(C)Cc2ccc(F)cc2)c(=O)[nH]1 | -9.12%
59 | Cc1ccc(C(C)NCc2c(C(C)C)nn(C)c2N2CCOCC2)o1 (centres undefined) | -4.79%
60 | O=S1(=O)CCC(N(Cc2nc(-c3ccccn3)no2)Cc2cccs2)C1 (centres undefined) | -4.54%
61 | CNS(=O)(=O)c1ccc(C(=O)N2CCCC2c2ccccc2C)o1 (centres undefined) | -6.23%
62 | Cc1ccc(NC2CCN(C(=O)CCc3cscn3)CC2)nn1 | -9.2%
63 | COc1cccc(CN2CCCC(Cn3nc(C)nc3C)C2)c1 (centres undefined) | -13.4%

Row | SMILES | cytotoxicity at 10 µM
64 | CC(C(=O)NCc1ccc(N2CCCCC2)nc1)n1cncn1 (centres undefined) | -10.3%
65 | O=C(CN1CCCC1c1noc(C2CC2)n1)N1CCc2ccccc21 (centres undefined) | -5.86%
66 | Cc1nn(C)c(N2CCOCC2)c1CNC1CCc2ccccc21 (centres undefined) | -0.704%
67 | Cc1ccc(C(CNC(=O)c2c(C)noc2C(C)C)N(C)C)cc1 (centres undefined) | -12.4%
68 | CN(Cc1nc(-c2ccoc2)no1)C1CCCN(c2cccnn2)C1 (centres undefined) | -14.8%
69 | CN(C)c1ccc(C(=O)N2CCN(CC(O)C(C)(C)C)CC2)nn1 (centres undefined) | -19.2%
70 | Cc1cc(CN2CCOC(CNc3cccnn3)C2)no1 (centres undefined) | -18.4%
71 | CN(Cc1ccc(N2CCOCC2)cc1)C(=O)Cn1cccnc1=O | -18.4%
72 | COC(=O)CC(NC(=O)c1ccc(OC)cc1OC)c1cccs1 (centres undefined) | -0.554%
73 | Cc1cnn(CCNCc2ccc(OCc3ccncc3)cc2)c1 | -2.99%
74 | Cc1cnn(CC2CCCCN2C(=O)Cc2c(C)nn(C)c2C)c1 (centres undefined) | -13%
75 | Cn1ccnc1CN1CCOC(Cn2cccn2)C1 (centres undefined) | -6.07%
76 | COc1cccc(CNC(=O)c2cccnc2SC(C)C)c1 | -1.35%
77 | CC1CCCCN1CCNC(=O)c1ccn(-c2ccccc2)n1 (centres undefined) | -15.2%
78 | Cc1cnc(C(=O)N2CCCC(n3nc(C)nc3C)C2)cn1 (centres undefined) | -12%
79 | CC(NC(=O)NCC1(c2ccc(F)cc2)CCC1)c1nncn1C (centres undefined) | -3.59%
80 | COCC1c2c(cnn2CC2CC2)CCN1Cc1nccs1 (centres undefined) | -1.21%
81 | CC(=O)N1CCN(c2cc(C3CCNCC3)ccn2)CC1 | 6.91%
82 | COc1ncccc1CN1CCn2c(C(=O)N3CCCC3)cnc2C1 | 8.28%
83 | CCc1cnc(N2C[C@@H]3C[C@H](C(=O)NCC(C)C)[C@H](C2)O3)nc1 | 12%
84 | NC(=O)NCC(=O)N1C[C@@H]2CC[C@H]1CN(Cc1cscn1)C2 | 8.86%
